# Experimental data of several laboratories.
# pKi: −log10 of the molar value.
# HRH3: Histamine H3 receptor (HRH3, Homo sapiens, UniProt Q9Y5N1)
# SLC10A2: Ileal sodium/bile acid cotransporter (SLC10A2, Homo sapiens, UniProt Q12908)
# DRD5: D(1B) dopamine receptor (DRD5, Homo sapiens, UniProt P21918)
# Hypoxanthine-guanine-xanthine phosphoribosyltransferase: Hypoxanthine-guanine-xanthine phosphoribosyltransferase (Plasmodium falciparum, UniProt P20035)
# CYP1B1: Cytochrome P450 1B1 (CYP1B1, Homo sapiens, UniProt Q16678)
# WDR5: WD repeat-containing protein 5 (WDR5, Homo sapiens, UniProt P61964)
Compound,target,test,conditions,pKi
CN1CCN(CCCOc2ccc(Nc3nccc(NCc4ccccc4)n3)cc2)CC1,HRH3,"ligand displacement, radioligand",cell membranes,6.42
COC(=O)C1=C(C)NC(C)=C(C(=O)OC(C)C)C1c1cccc2nonc12 (stereo not drawn),SLC10A2,"transporter uptake, inhibitor",,4.71
CCOc1c(O)cc(Br)c2c1CN1CCc3cc(OCC(F)F)c(O)cc3[C@@H]1C2,DRD5,"cell-free assay, radioligand",,7.09
C=C[C@H]1C[N@@]2CC[C@H]1C[C@H]2[C@H](O)c1ccnc2ccc(OC)cc12,SLC10A2,"transporter uptake, inhibitor",,3.65
CN(C)c1ccc(/C=C2\CCc3cc(OCCCN4CCCCC4)ccc3C2=O)cc1,HRH3,"ligand displacement, radioligand",cell membranes,7.15
CCOC(=O)[C@](CC)(CCCS(=O)(=O)CCOCCOCCNC(=O)OC(C)(C)C)NC(=O)c1ccc(C2CC2)c(Cc2ccc(F)cc2)n1,"Cannabinoid receptor 2 (CNR2, Homo sapiens, UniProt P34972)","ligand displacement, radioligand",cell membranes,7.35
CN(C)c1ccc(/C=C/C=C2\CCc3ccc(OCCCN4CCCCC4)cc3C2=O)cc1,HRH3,"ligand displacement, radioligand",cell membranes,7.00
CCCc1ccc(OCCCCCN2CCCCC2)cc1,HRH3,"ligand displacement, radioligand",cell membranes,7.32
O=C1CN(C[C@@H](CO)NCc2c[nH]c3c(O)nc(O)nc23)S(=O)(=O)N1,Hypoxanthine-guanine-xanthine phosphoribosyltransferase,"enzyme activity, inhibitor",pH 7.4,< 4.70
C#Cc1ccccc1-c1cc(=O)c2ccccc2o1,CYP1B1,"enzyme activity, inhibitor, fluorescence","6 min, pH 7.6",6.21
O=C1CN(CC[C@@H](CO)NCc2c[nH]c3c(O)nc(O)nc23)S(=O)(=O)N1,Hypoxanthine-guanine-xanthine phosphoribosyltransferase,"enzyme activity, inhibitor",pH 7.4,< 4.70
O=C1CCCc2ccc(OCc3ccc(OCCCN4CCCCC4)cc3)cc21,HRH3,"ligand displacement, radioligand",cell membranes,7.77
COc1ccc(C2=NN(C3CCCCCC3)C(=O)C3CC=CCC23)cc1-c1ccc(C(=O)N2CCC[C@@H]2C(N)=O)cc1 (mixture of isomers),"Class 1 phosphodiesterase PDEB1 (PDEB1, Trypanosoma brucei, UniProt Q8WQX9)","enzyme activity, inhibitor",,6.30
COc1cc(O)c(CC=C(C)C)c(O)c1C(=O)/C=C/c1ccc(O)cc1,CYP1B1,"enzyme activity, inhibitor, fluorescence","15 min, pH 7.4",6.77
O=C1c2ccccc2CCN1CCCCN1CCN(c2cccc(Cl)c2Cl)CC1,DRD5,"ligand displacement, radioligand",,5.62
CCCc1ccc(OCCCCCN2CCC(C)CC2)cc1,HRH3,"ligand displacement, radioligand",cell membranes,6.81
CCOC(=O)C1=C(C)NC(C)=C(C(=O)OC)C1c1cccc(Cl)c1Cl (stereo not drawn),SLC10A2,"transporter uptake, inhibitor",,4.30
COc1cc(CNC(=O)c2cccc(CNC3=NCCN3)c2F)cc(OC)c1,WDR5,"ligand displacement, TR-FRET",,< 7.48
CN(C(=O)[C@@H]1Cc2ccccc2CN1C(=O)c1ccc(Cl)s1)c1ccc(N2CCCCC2=O)cc1,"Coagulation factor X (F10, Homo sapiens, UniProt P00742)","enzyme activity, inhibitor, absorbance",,4.55
C#Cc1ccc2oc(-c3ccccc3)cc(=O)c2c1,CYP1B1,"enzyme activity, inhibitor, fluorescence","6 min, pH 7.6",6.27
CCCCNc1cc(C(=O)O)cc(S(N)(=O)=O)c1Oc1ccccc1,SLC10A2,"transporter uptake, inhibitor",,3.65
NS(=O)(=O)NC[C@@H](CO)NCc1c[nH]c2c(O)ncnc12,Hypoxanthine-guanine-xanthine phosphoribosyltransferase,"enzyme activity, inhibitor",pH 7.4,< 4.70
CN(C)c1ccc(/C=C2\CCc3ccc(OCCCN4CCCCC4)cc3C2=O)cc1,HRH3,"ligand displacement, radioligand",cell membranes,6.83
CC(C)(C#N)c1cc(Cn2cncn2)cc(C(C)(C)C#N)c1,SLC10A2,"transporter uptake, inhibitor",,3.40
O=C1CCCc2cc(OCc3ccc(OCCCN4CCCCC4)cc3)ccc21,HRH3,"ligand displacement, radioligand",cell membranes,7.72
Cc1nc(F)ccc1-c1cc(C(=O)NCc2ccc(Cl)c(Cl)c2)ccc1Cn1ccn(C)c1=N,WDR5,"ligand displacement, TR-FRET",,< 7.48
NS(=O)(=O)NC[C@@H](CO)NCc1c[nH]c2c(O)nc(O)nc12,Hypoxanthine-guanine-xanthine phosphoribosyltransferase,"enzyme activity, inhibitor",pH 7.4,< 4.70
O=C(NCc1cc(Cl)cc(Cl)c1)c1cccc(Cn2ccnc2)c1,WDR5,"ligand displacement, FP",,6.17
O=C1CN(C[C@@H](CO)NCc2c[nH]c3c(O)ncnc23)S(=O)(=O)N1,Hypoxanthine-guanine-xanthine phosphoribosyltransferase,"enzyme activity, inhibitor",pH 7.4,< 4.70
CCCCN1CCC(COC(=O)c2ccc(N)c(OCF)c2)CC1,DRD5,"cell-free assay, radioligand",,< 5.00
O=C1c2ccccc2CCN1CCCCN1CCN(c2ccccn2)CC1,DRD5,"ligand displacement, radioligand",,5.03
OC[C@@]12C[C@@H]1[C@@H](n1cnc3c(NC(C4CCCC4)C4CCCC4)nc(Cl)cc31)[C@H](O)[C@@H]2O,DRD5,"cell-free assay, radioligand",,5.29
COc1ccc2c(c1)C(=O)N(CCCN1CCN(c3ccccc3OC)CC1)C2,DRD5,"ligand displacement, radioligand",,5.08
NS(=O)(=O)c1cc(C2(O)NC(=O)c3ccccc32)ccc1Cl (stereo not drawn),SLC10A2,"transporter uptake, inhibitor",,3.15
CCCc1ccc(OCCCCCN2CCCC(C)C2)cc1 (stereo not drawn),HRH3,"ligand displacement, radioligand",cell membranes,7.42
NS(=O)(=O)c1cc2c(cc1Cl)NC(C(Cl)Cl)NS2(=O)=O (stereo not drawn),SLC10A2,"transporter uptake, inhibitor",,3.42
C#Cc1ccc2cc(-c3ccccc3)c(=O)oc2c1,CYP1B1,"enzyme activity, inhibitor, fluorescence","6 min, pH 7.6",5.76
COc1ccc([C@@H]2Sc3ccccc3N(CCN(C)C)C(=O)[C@@H]2OC(C)=O)cc1,SLC10A2,"transporter uptake, inhibitor",,3.68
CC(C)=CCc1c(O)cc(O)c2c1O[C@H](c1ccc(O)cc1)CC2=O,CYP1B1,"enzyme activity, inhibitor, fluorescence","15 min, pH 7.4",6.77
